Experimental data from ChEMBL document CHEMBL5661979, “Pharmacological inhibition of BMK1 suppresses tumor growth through promyelocytic leukemia protein” (Cancer Cell, 2010).
pIC50: −log10 of the molar value.

Columns and labels:
[1] = molecular target: Serine/threonine-protein kinase Aurora (Homo sapiens, UniProt Q96GD4+Q9UQB9+O14965); experiment: Inhibition of AurA/AurB/AurC in human HeLa cells lysate at 10 uM pre incubated for 15 mins followed by ATP acyl phosphate probe addition and measured after 10 mins by LC-MS/MS analysis relative to control; type: subcellular; conditions: time 25.0 min
Procedure, shortened: (§1)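 KiNativ-type profiling in HeLa lysate (5 mg/mL total protein). Lysate preincubated 15 min with inhibitor at 50, 10, 2, 0.8 or 0 μM, then ATP or ADP acylphosphate probe added (5 μM final) for 10 min. Reaction stopped with urea and analysed by targeted MS, using up to four fragment ions per kinase peptide-probe conjugate. % inhibition calculated against untreated lysate. Duplicate reactions.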

[2] = molecular target: Serine/threonine-protein kinase PLK1 (Homo sapiens, UniProt P53350); experiment: Inhibition of PLK1 splice variant in human HeLa cells lysate pre incubated for 15 mins followed by ADP acyl phosphate probe addition and measured after 10 mins by LC-MS/MS analysis; type: subcellular
Serine/threonine-protein kinase PLK1, sequence (P53350 2-603 limits assumed, stated change not applied): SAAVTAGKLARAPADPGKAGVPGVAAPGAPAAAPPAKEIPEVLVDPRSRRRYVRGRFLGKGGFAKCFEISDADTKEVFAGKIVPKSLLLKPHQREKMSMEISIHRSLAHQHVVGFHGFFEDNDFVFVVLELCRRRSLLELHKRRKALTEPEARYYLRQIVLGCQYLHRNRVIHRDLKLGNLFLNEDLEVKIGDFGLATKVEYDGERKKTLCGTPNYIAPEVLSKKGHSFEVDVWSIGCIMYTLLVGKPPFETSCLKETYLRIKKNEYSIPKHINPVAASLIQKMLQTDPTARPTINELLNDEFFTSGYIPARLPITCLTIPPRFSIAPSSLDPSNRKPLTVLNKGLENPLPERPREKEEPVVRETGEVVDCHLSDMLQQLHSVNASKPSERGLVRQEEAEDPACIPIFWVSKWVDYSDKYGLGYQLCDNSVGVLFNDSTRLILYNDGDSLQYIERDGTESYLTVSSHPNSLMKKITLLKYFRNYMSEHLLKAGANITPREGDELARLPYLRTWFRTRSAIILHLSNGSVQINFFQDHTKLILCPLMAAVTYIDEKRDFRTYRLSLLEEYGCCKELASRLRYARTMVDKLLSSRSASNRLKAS

[3] = molecular target: T1, Aurora kinase A (Homo sapiens) (UniProt O14965); experiment: Inhibition of AurA in human HeLa cells lysate at 50 uM pre incubated for 15 mins followed by ATP acyl phosphate probe addition and measured after 10 mins by LC-MS/MS analysis relative to control; type: subcellular; conditions: time 25.0 min; procedure, shortened: as §1
T1 sequence (whole entry): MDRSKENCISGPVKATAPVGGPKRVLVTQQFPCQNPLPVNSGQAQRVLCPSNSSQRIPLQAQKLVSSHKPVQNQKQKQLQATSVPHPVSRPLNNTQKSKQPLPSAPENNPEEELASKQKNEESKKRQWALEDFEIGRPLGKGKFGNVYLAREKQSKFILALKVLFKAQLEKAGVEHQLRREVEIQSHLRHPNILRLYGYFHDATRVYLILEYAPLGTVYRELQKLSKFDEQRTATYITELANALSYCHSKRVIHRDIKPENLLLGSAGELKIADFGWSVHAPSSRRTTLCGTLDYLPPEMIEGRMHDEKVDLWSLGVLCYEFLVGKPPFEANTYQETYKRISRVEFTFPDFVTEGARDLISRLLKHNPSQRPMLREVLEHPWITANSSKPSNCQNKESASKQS

[4] = molecular target: T2, Dual specificity mitogen-activated protein kinase kinase 6 (Homo sapiens) (UniProt P52564); experiment: Inhibition of MAP2K6 in human HeLa cells lysate at 10 uM pre incubated for 15 mins followed by ATP acyl phosphate probe addition and measured after 10 mins by LC-MS/MS analysis relative to control; type: subcellular; conditions: time 25.0 min
T2 sequence (whole entry): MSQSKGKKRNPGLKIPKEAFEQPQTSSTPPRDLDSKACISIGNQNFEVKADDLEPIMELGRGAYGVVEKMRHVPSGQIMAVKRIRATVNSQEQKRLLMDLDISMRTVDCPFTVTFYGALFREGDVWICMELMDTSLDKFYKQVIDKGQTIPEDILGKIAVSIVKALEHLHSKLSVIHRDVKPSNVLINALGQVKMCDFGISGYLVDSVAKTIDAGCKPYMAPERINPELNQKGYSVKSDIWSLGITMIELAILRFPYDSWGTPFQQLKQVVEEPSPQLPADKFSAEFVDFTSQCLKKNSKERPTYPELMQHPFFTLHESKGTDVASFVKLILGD

[5] = molecular target: T3, Serine/threonine-protein kinase 4 (Homo sapiens) (UniProt Q13043); experiment: Inhibition of MST1 in human HeLa cells lysate at 2 uM pre incubated for 15 mins followed by ADP acyl phosphate probe addition and measured after 10 mins by LC-MS/MS analysis relative to control; type: subcellular; conditions: time 25.0 min
T3 sequence (whole entry): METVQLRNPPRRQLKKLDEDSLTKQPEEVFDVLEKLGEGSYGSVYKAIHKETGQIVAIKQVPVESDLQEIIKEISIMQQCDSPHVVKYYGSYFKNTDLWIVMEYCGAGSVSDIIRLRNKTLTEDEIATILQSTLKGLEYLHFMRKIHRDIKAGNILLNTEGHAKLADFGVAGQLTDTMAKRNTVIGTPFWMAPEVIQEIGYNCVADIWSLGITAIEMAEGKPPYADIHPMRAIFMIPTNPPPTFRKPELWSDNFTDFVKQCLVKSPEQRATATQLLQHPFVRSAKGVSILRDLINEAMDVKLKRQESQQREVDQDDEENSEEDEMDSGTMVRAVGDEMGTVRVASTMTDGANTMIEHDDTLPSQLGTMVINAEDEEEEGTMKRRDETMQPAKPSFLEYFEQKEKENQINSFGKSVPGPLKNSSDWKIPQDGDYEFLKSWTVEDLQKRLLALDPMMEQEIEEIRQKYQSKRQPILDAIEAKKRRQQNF

[6] = Plasma concentration in Sprague-Dawley rat at 2 mg/kg, po measured after 8 hrs by LC-MS/MS analysis; type: ADME, organism-based
[7] = molecular target: RPS6KA1/RPS6KA2/RPS6KA3 (Homo sapiens, UniProt P51812+Q15349+Q15418); experiment: Inhibition of RSK1/2/3 in human HeLa cells lysate at 10 uM pre incubated for 15 mins followed by ATP acyl phosphate probe addition and measured after 10 mins by LC-MS/MS analysis relative to control; type: subcellular; conditions: time 25.0 min
RPS6KA1/RPS6KA2/RPS6KA3, sequence (P51812 whole entry, looked up): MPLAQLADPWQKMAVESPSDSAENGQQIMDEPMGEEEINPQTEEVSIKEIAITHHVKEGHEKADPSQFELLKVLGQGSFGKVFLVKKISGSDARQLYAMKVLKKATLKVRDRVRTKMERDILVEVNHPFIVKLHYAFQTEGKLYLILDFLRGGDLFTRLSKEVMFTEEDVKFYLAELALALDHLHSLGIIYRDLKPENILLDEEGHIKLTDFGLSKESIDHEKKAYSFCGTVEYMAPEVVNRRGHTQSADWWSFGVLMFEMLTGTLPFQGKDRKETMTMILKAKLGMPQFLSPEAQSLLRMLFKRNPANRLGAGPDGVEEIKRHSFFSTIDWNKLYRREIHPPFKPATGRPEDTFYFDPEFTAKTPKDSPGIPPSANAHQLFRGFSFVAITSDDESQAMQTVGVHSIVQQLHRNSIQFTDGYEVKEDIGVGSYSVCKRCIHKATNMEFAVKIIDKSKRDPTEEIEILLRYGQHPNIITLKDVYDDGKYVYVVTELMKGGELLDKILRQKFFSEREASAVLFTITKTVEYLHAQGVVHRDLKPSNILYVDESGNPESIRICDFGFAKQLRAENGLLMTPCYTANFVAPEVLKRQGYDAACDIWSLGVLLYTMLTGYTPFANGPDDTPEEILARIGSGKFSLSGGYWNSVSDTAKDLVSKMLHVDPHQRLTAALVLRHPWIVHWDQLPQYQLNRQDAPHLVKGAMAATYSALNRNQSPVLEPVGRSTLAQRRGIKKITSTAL
RPS6KA1/RPS6KA2/RPS6KA3, sequence (Q15349 whole entry, looked up): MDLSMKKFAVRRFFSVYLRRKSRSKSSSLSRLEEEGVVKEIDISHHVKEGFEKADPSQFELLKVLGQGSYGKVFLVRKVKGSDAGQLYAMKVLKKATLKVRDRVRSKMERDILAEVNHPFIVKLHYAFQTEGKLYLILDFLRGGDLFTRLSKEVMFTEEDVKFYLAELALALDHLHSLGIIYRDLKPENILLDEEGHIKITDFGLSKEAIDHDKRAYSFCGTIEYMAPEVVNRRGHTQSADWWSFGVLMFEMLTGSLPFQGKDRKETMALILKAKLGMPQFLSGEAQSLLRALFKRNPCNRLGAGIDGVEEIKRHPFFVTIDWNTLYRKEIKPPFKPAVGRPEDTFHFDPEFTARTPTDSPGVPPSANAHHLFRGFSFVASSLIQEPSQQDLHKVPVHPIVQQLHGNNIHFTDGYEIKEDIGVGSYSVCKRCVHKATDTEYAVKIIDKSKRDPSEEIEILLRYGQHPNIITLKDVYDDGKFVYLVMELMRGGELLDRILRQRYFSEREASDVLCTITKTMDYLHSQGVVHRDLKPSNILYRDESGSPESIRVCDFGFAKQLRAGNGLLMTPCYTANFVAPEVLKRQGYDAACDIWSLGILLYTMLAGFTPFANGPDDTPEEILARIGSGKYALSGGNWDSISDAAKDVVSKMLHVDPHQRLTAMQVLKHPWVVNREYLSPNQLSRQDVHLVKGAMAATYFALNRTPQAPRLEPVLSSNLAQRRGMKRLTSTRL
RPS6KA1/RPS6KA2/RPS6KA3, sequence (Q15418 whole entry, looked up): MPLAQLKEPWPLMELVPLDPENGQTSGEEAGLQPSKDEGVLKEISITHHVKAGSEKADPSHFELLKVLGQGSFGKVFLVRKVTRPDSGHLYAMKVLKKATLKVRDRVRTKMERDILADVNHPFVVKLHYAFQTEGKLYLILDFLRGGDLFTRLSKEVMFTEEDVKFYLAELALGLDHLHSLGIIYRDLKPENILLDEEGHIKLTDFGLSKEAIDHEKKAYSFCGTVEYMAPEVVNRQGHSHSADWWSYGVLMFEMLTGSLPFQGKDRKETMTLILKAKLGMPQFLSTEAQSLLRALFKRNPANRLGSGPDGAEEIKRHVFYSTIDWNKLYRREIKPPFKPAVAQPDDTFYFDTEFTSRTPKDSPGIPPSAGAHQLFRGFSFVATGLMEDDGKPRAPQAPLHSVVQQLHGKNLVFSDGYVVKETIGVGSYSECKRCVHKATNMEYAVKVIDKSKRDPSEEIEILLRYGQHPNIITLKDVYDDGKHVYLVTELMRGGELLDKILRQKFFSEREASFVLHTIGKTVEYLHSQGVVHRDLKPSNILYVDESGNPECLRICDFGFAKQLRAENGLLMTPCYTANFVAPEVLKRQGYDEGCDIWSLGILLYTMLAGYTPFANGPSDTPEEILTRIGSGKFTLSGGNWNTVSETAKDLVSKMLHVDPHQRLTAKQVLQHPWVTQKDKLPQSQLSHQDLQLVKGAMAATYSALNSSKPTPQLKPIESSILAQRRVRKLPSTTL

[8] = molecular target: Interferon-induced, double-stranded RNA-activated protein kinase (Homo sapiens, UniProt P19525); experiment: Inhibition of PKR in human HeLa cells lysate at 2 uM pre incubated for 15 mins followed by ATP acyl phosphate probe addition and measured after 10 mins by LC-MS/MS analysis relative to control; type: subcellular; conditions: time 25.0 min
Interferon-induced, double-stranded RNA-activated protein kinase, sequence (P19525 whole entry): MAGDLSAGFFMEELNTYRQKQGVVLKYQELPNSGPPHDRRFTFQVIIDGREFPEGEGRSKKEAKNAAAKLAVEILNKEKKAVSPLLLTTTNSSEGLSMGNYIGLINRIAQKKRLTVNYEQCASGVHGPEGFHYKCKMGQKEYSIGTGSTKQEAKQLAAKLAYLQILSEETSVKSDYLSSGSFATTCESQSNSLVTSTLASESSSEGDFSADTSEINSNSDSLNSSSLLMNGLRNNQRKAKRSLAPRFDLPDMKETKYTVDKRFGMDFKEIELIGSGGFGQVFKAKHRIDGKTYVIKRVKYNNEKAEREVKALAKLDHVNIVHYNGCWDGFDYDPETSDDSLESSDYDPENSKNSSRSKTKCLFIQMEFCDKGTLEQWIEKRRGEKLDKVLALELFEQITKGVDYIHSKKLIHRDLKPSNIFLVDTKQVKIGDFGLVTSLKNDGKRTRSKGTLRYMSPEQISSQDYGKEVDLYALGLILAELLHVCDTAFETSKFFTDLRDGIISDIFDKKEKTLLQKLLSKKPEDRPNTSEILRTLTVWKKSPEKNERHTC

[9] = molecular target: Phosphatidylinositol 4-kinase beta (Homo sapiens, UniProt Q9UBF8); experiment: Inhibition of PIK4CB in human HeLa cells lysate at 10 uM pre incubated for 15 mins followed by ADP acyl phosphate probe addition and measured after 10 mins by LC-MS/MS analysis relative to control; type: subcellular; conditions: time 25.0 min
Phosphatidylinositol 4-kinase beta, sequence (Q9UBF8 2-816 limits assumed): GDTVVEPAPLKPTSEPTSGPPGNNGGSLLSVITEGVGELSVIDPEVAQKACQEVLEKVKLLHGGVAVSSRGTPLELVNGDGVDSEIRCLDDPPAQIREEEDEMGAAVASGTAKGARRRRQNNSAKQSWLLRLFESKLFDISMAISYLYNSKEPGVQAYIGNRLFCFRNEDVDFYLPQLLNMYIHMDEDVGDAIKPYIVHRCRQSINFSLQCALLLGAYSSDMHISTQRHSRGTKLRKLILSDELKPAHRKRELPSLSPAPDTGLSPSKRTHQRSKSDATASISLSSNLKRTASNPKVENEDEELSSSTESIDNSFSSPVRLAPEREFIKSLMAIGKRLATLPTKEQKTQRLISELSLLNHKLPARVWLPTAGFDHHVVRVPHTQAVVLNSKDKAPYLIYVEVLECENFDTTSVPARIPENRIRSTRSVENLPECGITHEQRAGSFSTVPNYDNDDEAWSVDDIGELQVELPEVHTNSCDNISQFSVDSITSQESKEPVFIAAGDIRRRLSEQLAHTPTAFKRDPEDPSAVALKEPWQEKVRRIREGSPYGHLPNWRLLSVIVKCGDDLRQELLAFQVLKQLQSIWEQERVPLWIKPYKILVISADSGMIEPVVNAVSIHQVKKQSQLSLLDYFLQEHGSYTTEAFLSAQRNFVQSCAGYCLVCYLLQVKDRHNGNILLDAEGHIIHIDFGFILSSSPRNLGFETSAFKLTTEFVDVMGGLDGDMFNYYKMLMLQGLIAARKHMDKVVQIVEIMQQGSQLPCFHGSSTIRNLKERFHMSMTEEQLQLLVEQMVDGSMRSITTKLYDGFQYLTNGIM

[10] = molecular target: Cyclin-dependent kinase 2 (Homo sapiens, UniProt P24941); experiment: Inhibition of CDK2 K1 site in human HeLa cells lysate at 2 uM pre incubated for 15 mins followed by ATP acyl phosphate probe addition and measured after 10 mins by LC-MS/MS analysis relative to control; type: subcellular; conditions: time 25.0 min
Procedure, shortened: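 KiNativ profiling in HeLa lysate (5 mg/mL total protein). Lysate incubated 15 min with inhibitor at 50, 10, 2, 0.8 or 0 μM. ATP or ADP acylphosphate probe then added (5 μM final) and reacted 10 min. Reaction stopped with urea and analysed by targeted MS, using up to four fragment ions per kinase peptide-probe conjugate. % inhibition taken against untreated lysate. Run in duplicate.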

[11] = Inhibition of SRPK1/2 in human HeLa cells lysate at 50 uM pre incubated for 15 mins followed by ADP acyl phosphate probe addition and measured after 10 mins by LC-MS/MS analysis relative to control; conditions: 25 min, condition cancer
[12] = molecular target: Serine/threonine-protein kinase MRCK beta (Homo sapiens, UniProt Q9Y5S2); experiment: Inhibition of MRCKB in human HeLa cells lysate at 50 uM pre incubated for 15 mins followed by ATP acyl phosphate probe addition and measured after 10 mins by LC-MS/MS analysis relative to control; type: subcellular; conditions: time 25.0 min
[13] = molecular target: Casein kinase I isoform alpha (Homo sapiens, UniProt P48729); experiment: Inhibition of CK1alpha in human HeLa cells lysate pre incubated for 15 mins followed by ATP acyl phosphate probe addition and measured after 10 mins by LC-MS/MS analysis; type: subcellular
Casein kinase I isoform alpha, sequence (P48729 whole entry, canonical isoform): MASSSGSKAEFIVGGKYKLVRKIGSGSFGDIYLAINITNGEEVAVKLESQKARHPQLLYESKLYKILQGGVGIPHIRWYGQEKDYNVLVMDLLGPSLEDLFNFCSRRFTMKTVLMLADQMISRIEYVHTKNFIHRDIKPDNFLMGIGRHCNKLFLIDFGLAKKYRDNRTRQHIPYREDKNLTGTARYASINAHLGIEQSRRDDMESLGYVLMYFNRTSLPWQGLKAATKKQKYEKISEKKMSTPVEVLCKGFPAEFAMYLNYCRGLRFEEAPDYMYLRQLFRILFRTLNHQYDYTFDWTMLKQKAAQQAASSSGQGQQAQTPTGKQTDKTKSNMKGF

With CCOc1cc(N2CCC(O)CC2)ccc1Nc1ncc2c(n1)N(C)c1ccccc1C(=O)N2C the inhibition [1] was -7.7%, the pIC50 [2] was < 4.30 and the inhibition [3] was 13.1%. The inhibition [4] was -9%, the inhibition [5] was 30.6% and the concentration at 8 h [6] was 34 nM. For the same compound, the inhibition [7] was -7.4%, the inhibition [8] was -2.6% and the inhibition [9] was 1.1%. The inhibition [10] was -2.9%, the inhibition at 50 µM [11] was -53.5% and the inhibition [12] was -5%. For the same compound, the pIC50 [13] was < 4.30.
